Assay results published in ChEMBL document CHEMBL4725242, “Discovery of GS-9688 (Selgantolimod) as a Potent and Selective Oral Toll-Like Receptor 8 Agonist for the Treatment of Chronic Hepatitis B” (J Med Chem, 2020).
Activity calls are given as the source filed them.

How the values were obtained:
[1] = molecular target: Nucleotide-binding oligomerization domain-containing protein 2 (Homo sapiens) (UniProt Q9HC29); assay: Agonist activity at human NOD2 expressed in HEK293 cells assessed as increase in NF-kappaB activation up to 10 uM incubated for 24 hrs by quanti-blue SEAP reporter gene assay; type: cell-based; conditions: dose microM <=10, time 24.0 hrs
Nucleotide-binding oligomerization domain-containing protein 2 (Homo sapiens), sequence (Q9HC29 whole entry, the tested form may be a part): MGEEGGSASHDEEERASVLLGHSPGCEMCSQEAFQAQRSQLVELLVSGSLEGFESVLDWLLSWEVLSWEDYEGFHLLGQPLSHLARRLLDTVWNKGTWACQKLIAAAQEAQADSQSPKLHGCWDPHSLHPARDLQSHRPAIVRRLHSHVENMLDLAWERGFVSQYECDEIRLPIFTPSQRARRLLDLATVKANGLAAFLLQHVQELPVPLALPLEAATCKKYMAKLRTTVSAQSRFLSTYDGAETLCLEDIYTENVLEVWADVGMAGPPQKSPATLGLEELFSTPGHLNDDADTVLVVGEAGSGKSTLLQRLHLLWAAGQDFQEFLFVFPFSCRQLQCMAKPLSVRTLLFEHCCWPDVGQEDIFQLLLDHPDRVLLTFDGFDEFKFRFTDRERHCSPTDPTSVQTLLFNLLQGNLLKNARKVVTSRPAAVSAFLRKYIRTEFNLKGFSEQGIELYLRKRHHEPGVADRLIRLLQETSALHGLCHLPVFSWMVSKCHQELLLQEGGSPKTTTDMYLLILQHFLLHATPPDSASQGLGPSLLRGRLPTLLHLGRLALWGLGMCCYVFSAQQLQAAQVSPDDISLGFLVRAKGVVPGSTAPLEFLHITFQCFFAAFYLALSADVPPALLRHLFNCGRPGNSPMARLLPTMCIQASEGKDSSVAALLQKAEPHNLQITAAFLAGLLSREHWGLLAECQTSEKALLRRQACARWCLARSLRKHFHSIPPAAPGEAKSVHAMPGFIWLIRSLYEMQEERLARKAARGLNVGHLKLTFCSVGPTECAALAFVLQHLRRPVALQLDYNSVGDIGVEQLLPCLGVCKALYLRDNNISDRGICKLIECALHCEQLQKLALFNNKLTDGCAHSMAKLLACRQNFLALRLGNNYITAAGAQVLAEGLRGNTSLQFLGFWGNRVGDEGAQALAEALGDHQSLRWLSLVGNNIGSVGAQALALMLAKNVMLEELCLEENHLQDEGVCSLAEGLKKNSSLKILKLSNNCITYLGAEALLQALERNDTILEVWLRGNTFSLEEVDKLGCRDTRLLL
How it was run: (§1)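 HEK293 cells stably expressing individual human TLRs or other innate immune receptors, used as reporter gene assays. Minimum effective concentration defined as the level giving a 3-fold rise over background.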

[2] = Cmax in Sprague-Dawley rat at 5 mg/kg, po administered via gavage by HPLC-MS analysis; type: ADME, organism-based; design: route oral, dose 5 mg/kg; conditions: in vivo
How it was run: (§2)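 Oral dosing in 2% ethanol/40% PEG 300/58% 0.01N HCl: Sprague Dawley rats 5 mg/kg, beagle dogs 0.5 mg/kg, cynomolgus monkeys 3 mg/kg.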

[3] = molecular target: T1, Toll-like receptor 7 (Homo sapiens, UniProt Q9NYK1); assay: Agonist activity at TLR7 in human cryopreserved PBMC assessed as induction of IFNalpha production measured after 24 hrs
T1 sequence (Q9NYK1 whole entry): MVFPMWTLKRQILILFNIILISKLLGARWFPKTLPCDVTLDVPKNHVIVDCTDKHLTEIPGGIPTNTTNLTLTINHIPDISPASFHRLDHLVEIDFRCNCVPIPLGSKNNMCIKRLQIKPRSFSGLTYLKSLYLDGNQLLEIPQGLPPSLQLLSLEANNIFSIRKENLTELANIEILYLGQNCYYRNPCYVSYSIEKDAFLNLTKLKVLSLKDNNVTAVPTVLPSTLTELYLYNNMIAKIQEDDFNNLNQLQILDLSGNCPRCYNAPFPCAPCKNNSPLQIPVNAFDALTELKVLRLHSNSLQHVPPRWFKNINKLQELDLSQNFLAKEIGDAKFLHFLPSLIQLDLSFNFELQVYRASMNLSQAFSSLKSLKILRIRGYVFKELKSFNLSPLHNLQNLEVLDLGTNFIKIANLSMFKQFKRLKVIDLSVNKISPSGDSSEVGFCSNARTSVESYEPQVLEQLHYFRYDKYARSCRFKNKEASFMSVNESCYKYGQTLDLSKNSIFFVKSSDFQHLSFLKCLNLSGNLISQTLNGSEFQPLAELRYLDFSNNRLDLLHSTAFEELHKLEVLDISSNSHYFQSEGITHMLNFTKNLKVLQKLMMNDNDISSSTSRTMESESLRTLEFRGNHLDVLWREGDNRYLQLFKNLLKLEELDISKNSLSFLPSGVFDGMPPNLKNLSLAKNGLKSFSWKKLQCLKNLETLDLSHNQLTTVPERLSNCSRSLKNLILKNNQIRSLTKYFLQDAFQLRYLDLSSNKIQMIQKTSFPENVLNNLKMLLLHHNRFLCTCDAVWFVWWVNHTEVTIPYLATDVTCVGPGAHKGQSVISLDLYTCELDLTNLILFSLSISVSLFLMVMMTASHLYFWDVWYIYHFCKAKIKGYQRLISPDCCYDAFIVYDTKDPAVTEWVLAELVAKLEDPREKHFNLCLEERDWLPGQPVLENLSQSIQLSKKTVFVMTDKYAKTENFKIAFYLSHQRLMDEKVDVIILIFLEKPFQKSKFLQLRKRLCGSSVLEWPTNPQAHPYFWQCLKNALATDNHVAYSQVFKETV
How it was run: (§3)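 Cryopreserved healthy-donor human PBMC, recovered 2 h at 37°C/5% CO2, then 100k cells/well in RPMI/10% FBS exposed 24 h at 37°C to a 10-point half-log dilution series (0.5% final DMSO). Supernatant IFNα-2a quantified by MSD electrochemiluminescence immunoassay. For the ratio, divided by the IL-12p40 EC50 from the same PBMC screen.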

[4] = species: Homo sapiens; assay: Selectivity ratio of EC50 for TLR7 in human cryopreserved PBMC assessed as induction of IFNalpha production to EC50 for TLR8 in human cryopreserved PBMC assessed as induction of IL-12p40 production
How it was run: as §3, with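 “immunoassay. Normalized to 10 µM GS-9620 positive and DMSO negative controls; EC50 from 4-parameter logistic fit.” for “immunoassay.”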

[5] = Volume of distribution at steady state in Sprague-Dawley rat at 1 mg/kg, iv administered as 30 mins infusion by HPLC-MS analysis; type: ADME, organism-based; conditions: in vivo, read-out: Vdss
How it was run: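 30-min intravenous infusion: Sprague Dawley rats 1 mg/kg, beagle dogs 0.25 mg/kg, cynomolgus monkeys 0.1 mg/kg; n = 3 per species, reported as mean ± SD.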

[6] = Drug excretion in bile duct-cannulated Sprague-Dawley rat bile; type: ADME; conditions: in vivo
[7] = molecular target: Toll-like receptor 3 (Homo sapiens) (UniProt O15455); assay: Agonist activity at human TLR3 expressed in HEK293 cells assessed as increase in NF-kappaB activation up to 10 uM incubated for 18 hrs by quanti-blue SEAP reporter gene assay; type: cell-based; conditions: dose microM <=10, time […]; how it was run: as §1
Toll-like receptor 3 (Homo sapiens), sequence (O15455 whole entry): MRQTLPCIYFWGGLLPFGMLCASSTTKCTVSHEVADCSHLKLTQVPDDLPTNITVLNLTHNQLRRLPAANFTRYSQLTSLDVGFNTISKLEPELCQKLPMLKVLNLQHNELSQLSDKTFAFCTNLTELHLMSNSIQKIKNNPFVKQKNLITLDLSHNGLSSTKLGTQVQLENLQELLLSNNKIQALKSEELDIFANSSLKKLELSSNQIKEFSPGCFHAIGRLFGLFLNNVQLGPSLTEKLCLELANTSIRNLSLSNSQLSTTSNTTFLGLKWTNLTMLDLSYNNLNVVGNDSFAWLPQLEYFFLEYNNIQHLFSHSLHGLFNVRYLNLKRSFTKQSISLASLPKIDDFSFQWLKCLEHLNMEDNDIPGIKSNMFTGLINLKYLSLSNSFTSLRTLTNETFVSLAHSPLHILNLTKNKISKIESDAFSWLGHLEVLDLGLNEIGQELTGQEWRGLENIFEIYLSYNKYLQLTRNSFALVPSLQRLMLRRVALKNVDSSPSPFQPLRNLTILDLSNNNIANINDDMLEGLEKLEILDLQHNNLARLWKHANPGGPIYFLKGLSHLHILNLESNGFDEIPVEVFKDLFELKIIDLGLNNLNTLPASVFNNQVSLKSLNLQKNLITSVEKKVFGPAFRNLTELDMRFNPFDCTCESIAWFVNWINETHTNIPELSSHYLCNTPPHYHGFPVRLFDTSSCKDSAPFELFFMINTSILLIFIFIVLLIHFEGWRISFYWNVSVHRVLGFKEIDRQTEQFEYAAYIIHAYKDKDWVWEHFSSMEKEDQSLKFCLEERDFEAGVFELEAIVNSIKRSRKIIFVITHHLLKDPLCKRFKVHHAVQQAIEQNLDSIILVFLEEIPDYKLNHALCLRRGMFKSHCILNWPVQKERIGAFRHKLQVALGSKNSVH

[8] = molecular target: Toll-like receptor 4 (Homo sapiens) (UniProt O00206); assay: Agonist activity at human TLR4 expressed in HEK293 cells assessed as increase in NF-kappaB activation up to 10 uM incubated for 24 hrs by quanti-blue SEAP reporter gene assay; type: cell-based; conditions: dose microM <=10, time 24.0 hrs; how it was run: as §1
Toll-like receptor 4 (Homo sapiens), sequence (O00206 whole entry): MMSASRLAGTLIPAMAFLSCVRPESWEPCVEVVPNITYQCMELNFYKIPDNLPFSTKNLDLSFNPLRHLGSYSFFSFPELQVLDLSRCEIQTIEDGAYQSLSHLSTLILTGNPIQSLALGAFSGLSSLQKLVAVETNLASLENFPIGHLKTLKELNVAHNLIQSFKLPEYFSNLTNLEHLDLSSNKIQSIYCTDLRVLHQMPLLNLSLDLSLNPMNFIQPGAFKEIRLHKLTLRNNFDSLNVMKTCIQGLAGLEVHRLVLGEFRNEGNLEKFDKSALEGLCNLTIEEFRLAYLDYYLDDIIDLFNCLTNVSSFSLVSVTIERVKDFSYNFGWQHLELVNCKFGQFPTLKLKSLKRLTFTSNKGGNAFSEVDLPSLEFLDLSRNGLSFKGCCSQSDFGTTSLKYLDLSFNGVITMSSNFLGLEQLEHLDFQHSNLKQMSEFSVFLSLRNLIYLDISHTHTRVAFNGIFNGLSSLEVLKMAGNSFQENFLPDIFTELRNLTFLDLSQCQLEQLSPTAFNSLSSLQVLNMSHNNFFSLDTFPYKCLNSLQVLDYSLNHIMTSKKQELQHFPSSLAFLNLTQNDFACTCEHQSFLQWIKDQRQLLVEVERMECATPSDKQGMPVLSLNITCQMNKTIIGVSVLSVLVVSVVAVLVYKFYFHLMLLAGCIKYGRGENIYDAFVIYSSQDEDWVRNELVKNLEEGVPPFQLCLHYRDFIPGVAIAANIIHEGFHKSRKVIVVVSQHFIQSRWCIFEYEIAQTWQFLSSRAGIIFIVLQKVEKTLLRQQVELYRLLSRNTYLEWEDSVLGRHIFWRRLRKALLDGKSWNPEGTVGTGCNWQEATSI

[9] = Oral bioavailability in Beagle dog at 0.5 mg/kg administered via gavage by HPLC-MS analysis; type: ADME, organism-based, Canis lupus familiaris; conditions: in vivo; how it was run: as §2
[10] = molecular target: T2, C-type lectin domain family 4 member E (Homo sapiens) (UniProt Q9ULY5); assay: Agonist activity at human Mincle receptor up to 10 uM; conditions: dose microM <=10
T2 sequence (whole entry): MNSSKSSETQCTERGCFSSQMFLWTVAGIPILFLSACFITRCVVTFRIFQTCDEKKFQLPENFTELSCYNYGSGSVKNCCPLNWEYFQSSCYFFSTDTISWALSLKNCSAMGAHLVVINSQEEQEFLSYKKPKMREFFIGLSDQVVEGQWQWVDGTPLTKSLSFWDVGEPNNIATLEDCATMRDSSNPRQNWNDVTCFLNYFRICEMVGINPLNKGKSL

- Activity [1]: inactive
- Cmax [2]: 517 nM
- EC50 [3]: > 50 µM
- Ratio EC50 [4]: > 185
- Vd [5]: 1.1 L/kg
- Drug excretion [6]: Active
- Activity [7]: inactive
- Activity [8]: inactive
- bioavailability [9]: 0.8%
- Activity [10]: inactive
Compound: CCCC[C@](C)(CO)Nc1nc(N)nc2cc(F)cnc12 [SELGANTOLIMOD]
